Measurements from different studies.
Each line is one published result; the experiments were not run side by side.
Target: Mitogen-activated protein kinase kinase kinase 11 (MAP3K11, Homo sapiens, UniProt Q16584)

Compound	effect on	mode	method	concentration	quantity	value
Cn1cc(-c2cccc(N3CCc4c(sc5c4CC(C)(C)C5)C3=O)c2CO)cc(Nc2ccncn2)c1=O	enzyme activity	inhibitor	–	1 µM	inhibition	-4%
COc1ncccc1-c1cnn2ccc(N3CCN(C(=O)OC(C)C)CC3)nc12	binding	–	competition with immobilised ligand	1 µM	remaining binding	76%
O=c1[nH]c2ccccc2n1C1CCN(Cc2ccc(-c3[nH]c4cc5ncnc5cc4nc3-c3ccccc3)cc2)CC1	cell-free assay	–	–	0.5 µM	remaining signal	94.6%
Cn1cc(-c2cc(F)cc(N3CCn4c(cc5c4CCCC5)C3=O)c2CO)cc(Nc2ccc(N3CCN(C4COC4)CC3)cn2)c1=O	enzyme activity	inhibitor	–	0.1 µM	inhibition	0%
N#CC1(c2ccccn2)CCN(Cc2cc(C(=O)O)c(=O)n3ccccc23)CC1	cell-free assay	–	competition with immobilised ligand	1 µM	remaining binding	100%
Cc1nn(C)cc1-c1nc2c(N3CCN(Cc4ccc(Cl)cc4)CC3)c(Cl)cnc2[nH]1	binding	–	competition with immobilised ligand	1 µM	remaining binding	9.8%
Cn1cncc1[C@](O)(COc1ccc(C#N)cc1-c1ccc(OC(F)(F)F)cc1)c1ccc(C#N)cc1	cell-free assay	–	competition with immobilised ligand	1 µM	remaining binding	86%
CC(C)(C)c1cc(C=C(C#N)C#N)cc(Br)c1O	enzyme activity	inhibitor	–	0.5 µM	remaining activity	97.4%
Nc1ncc(-c2nc(N3CCOCC3)nc(N3CCOCC3)n2)c(C(F)F)n1	binding	–	competition with immobilised ligand	10 µM	remaining binding	47%
